Measurements from ChEMBL document CHEMBL4819122, “Novel 4-(piperazin-1-yl)quinolin-2(1H)-one bearing thiazoles with antiproliferative activity through VEGFR-2-TK inhibition” (Bioorg Med Chem, 2021).
The source made the active and inactive calls. The rule behind the calls is not given here.

What was measured:
[1] = tested on: M14; experiment: Cytotoxicity against human M14 assessed as growth inhibition at 10 uM by NCI protocol relative to control; format: functional; settings: read-out: GI
Method in brief: (§1)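 Run by NCI as a single-dose screen at 10 μM across the sixty-cell-line panel, which covers nine human tumour tissue types. The read-out is percent growth inhibition of treated cells relative to untreated cells.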

[2] = tested on: OVCAR-3; experiment: Cytotoxicity against human OVCAR-3 assessed as growth inhibition at 10 uM by NCI protocol relative to control; format: functional; settings: read-out: GI; method in brief: as §1
[3] = tested on: SW-620; experiment: Cytotoxicity against human SW-620 assessed as growth inhibition at 10 uM by NCI protocol relative to control; format: functional; settings: read-out: GI
Method in brief: (§2)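 Run by the NCI under its standard protocol: one dose of 10 μM against a sixty-line panel from nine human tumour tissues. Result given as percent growth inhibition of treated cells relative to untreated cells.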

[4] = tested on: MDA-MB-435; experiment: Cytotoxicity against human MDA-MB-435 assessed as growth inhibition at 10 uM by NCI protocol relative to control; format: functional, cell-based; method in brief: as §1
[5] = tested on: UO-31; experiment: Cytotoxicity against human UO31 assessed as growth inhibition at 10 uM by NCI protocol relative to control; format: functional; settings: read-out: GI; method in brief: as §2
[6] = tested on: HCT-15; experiment: Cytotoxicity against human HCT-15 assessed as growth inhibition at 10 uM by NCI protocol relative to control; format: functional; settings: read-out: GI; method in brief: as §1
[7] = tested on: Malme-3M; experiment: Cytotoxicity against human MALME-3M assessed as growth inhibition at 10 uM by NCI protocol relative to control; format: functional; settings: read-out: GI; method in brief: as §1
[8] = tested on: EKVX; experiment: Cytotoxicity against human EKVX assessed as growth inhibition at 10 uM by NCI protocol relative to control; format: functional; settings: read-out: GI; method in brief: as §1
[9] = tested on: HCC 2998; experiment: Cytotoxicity against human HCC-2998 assessed as growth inhibition at 10 uM by NCI protocol relative to control; format: functional; settings: read-out: GI; method in brief: as §1
[10] = tested on: BT-549; experiment: Cytotoxicity against human BT-549 assessed as growth inhibition at 10 uM by NCI protocol relative to control; format: functional; settings: read-out: GI; method in brief: as §1
[11] = tested on: SNB-19; experiment: Cytotoxicity against human SNB-19 assessed as growth inhibition at 10 uM by NCI protocol relative to control; format: functional; settings: read-out: GI; method in brief: as §2
[12] = tested on: SK-OV-3; experiment: Cytotoxicity against human SK-OV-3 assessed as growth inhibition at 10 uM by NCI protocol relative to control; format: functional; settings: read-out: GI; method in brief: as §1
[13] = tested on: OVCAR-8; experiment: Cytotoxicity against human OVCAR-8 assessed as growth inhibition at 10 uM by NCI protocol relative to control; format: functional; settings: read-out: GI; method in brief: as §1
[14] = tested on: 786-0; experiment: Cytotoxicity against human 786-0 assessed as growth inhibition at 10 uM by NCI protocol relative to control; format: functional; settings: read-out: GI; method in brief: as §1
[15] = tested on: T47D; experiment: Cytotoxicity against human T47D cells assessed as reduction in cell viability after 3 hrs by MTT assay
[16] = tested on: A498; experiment: Cytotoxicity against human A498 assessed as growth inhibition at 10 uM by NCI protocol relative to control; format: functional; settings: read-out: GI; method in brief: as §1
[17] = tested on: UACC-257; experiment: Cytotoxicity against human UACC-257 assessed as growth inhibition at 10 uM by NCI protocol relative to control; format: functional; settings: read-out: GI; method in brief: as §2
[18] = tested on: SF-268; experiment: Cytotoxicity against human SF-268 assessed as growth inhibition at 10 uM by NCI protocol relative to control; format: functional; settings: read-out: GI; method in brief: as §1
[19] = tested on: U-251; experiment: Cytotoxicity against human U251 assessed as growth inhibition at 10 uM by NCI protocol relative to control; format: functional; settings: read-out: GI; method in brief: as §2
[20] = tested on: K562; experiment: Cytotoxicity against human K-562 assessed as growth inhibition at 10 uM by NCI protocol relative to control; format: functional; settings: read-out: GI; method in brief: as §1
[21] = tested on: OVCAR-4; experiment: Cytotoxicity against human OVCAR-4 assessed as growth inhibition at 10 uM by NCI protocol relative to control; format: functional; settings: read-out: GI; method in brief: as §1
[22] = tested on: NCI-H226; experiment: Cytotoxicity against human NCI-H226 assessed as growth inhibition at 10 uM by NCI protocol relative to control; format: functional; settings: read-out: GI; method in brief: as §1
[23] = tested on: NCI-H522; experiment: Cytotoxicity against human NCI-H522 assessed as growth inhibition at 10 uM by NCI protocol relative to control; format: functional; settings: read-out: GI; method in brief: as §1
[24] = tested on: MDA-MB-468; experiment: Cytotoxicity against human MDA-MB-468 assessed as growth inhibition at 10 uM by NCI protocol relative to control; format: functional; settings: read-out: GI; method in brief: as §1
[25] = tested on: SK-MEL-2; experiment: Cytotoxicity against human SK-MEL-2 assessed as growth inhibition at 10 uM by NCI protocol relative to control; format: functional; settings: read-out: GI; method in brief: as §1
[26] = tested on: SF-295; experiment: Cytotoxicity against human SF-295 assessed as growth inhibition at 10 uM by NCI protocol relative to control; format: functional; settings: read-out: GI; method in brief: as §1
[27] = tested on: KM12; experiment: Cytotoxicity against human KM12 assessed as growth inhibition at 10 uM by NCI protocol relative to control; format: functional; settings: read-out: GI; method in brief: as §1
[28] = tested on: COLO 205; experiment: Cytotoxicity against human COLO 205 assessed as growth inhibition at 10 uM by NCI protocol relative to control; format: functional; settings: read-out: GI; method in brief: as §1
[29] = tested on: CAKI-1; experiment: Cytotoxicity against human Caki1 assessed as growth inhibition at 10 uM by NCI protocol relative to control; format: functional; settings: read-out: GI; method in brief: as §1
[30] = tested on: SNB-75; experiment: Cytotoxicity against human SNB-75 assessed as growth inhibition at 10 uM by NCI protocol relative to control; format: functional; settings: read-out: GI; method in brief: as §2
[31] = tested on: NCI-H460; experiment: Cytotoxicity against human NCI-H460 assessed as growth inhibition at 10 uM by NCI protocol relative to control; format: functional; settings: read-out: GI; method in brief: as §1
[32] = tested on: A549; experiment: Cytotoxicity against human A549 assessed as growth inhibition at 10 uM by NCI protocol relative to control; format: functional; settings: read-out: GI; method in brief: as §1
[33] = tested on: ACHN; experiment: Cytotoxicity against human ACHN assessed as growth inhibition at 10 uM by NCI protocol relative to control; format: functional; settings: read-out: GI; method in brief: as §1
[34] = tested on: NCI/ADR-RES; experiment: Cytotoxicity against human NCl/ADR-RES assessed as growth inhibition at 10 uM by NCI protocol relative to control; format: functional; settings: read-out: GI; method in brief: as §1
[35] = tested on: RXF 393; experiment: Cytotoxicity against human RXF 393 assessed as growth inhibition at 10 uM by NCI protocol relative to control; format: functional; settings: read-out: GI; method in brief: as §1
[36] = tested on: CCRF-CEM; experiment: Cytotoxicity against human CCRF-CEM assessed as growth inhibition at 10 uM by NCI protocol relative to control; format: functional; settings: read-out: GI; method in brief: as §1
[37] = tested on: IGROV-1; experiment: Cytotoxicity against human IGROVI assessed as growth inhibition at 10 uM by NCI protocol relative to control; format: functional; settings: read-out: GI; method in brief: as §1
[38] = tested on: DU-145; experiment: Cytotoxicity against human DU-145 assessed as growth inhibition at 10 uM by NCI protocol relative to control; format: functional; settings: read-out: GI; method in brief: as §1
[39] = tested on: SN12C; experiment: Cytotoxicity against human SN12C assessed as growth inhibition at 10 uM by NCI protocol relative to control; format: functional; settings: read-out: GI; method in brief: as §2
[40] = tested on: SF-539; experiment: Cytotoxicity against human […] assessed as growth inhibition at 10 uM by NCI protocol relative to control; format: functional; settings: read-out: GI; method in brief: as §1
[41] = tested on: NCI-H23; experiment: Cytotoxicity against human NCI-H23 assessed as growth inhibition at 10 uM by NCI protocol relative to control; format: functional; settings: read-out: GI; method in brief: as §1
[42] = tested on: SK-MEL-28; experiment: Cytotoxicity against human SK-MEL-28 assessed as growth inhibition at 10 uM by NCI protocol relative to control; format: functional; settings: read-out: GI; method in brief: as §1
[43] = tested on: HL-60; experiment: Cytotoxicity against human HL60 assessed as growth inhibition at 10 uM by NCI protocol relative to control; format: functional; settings: read-out: GI; method in brief: as §1

O=C(CN1CCN(c2cc(=O)n(-c3ccccc3)c3ccccc23)CC1)Nc1nc(-c2ccccc2)cs1
inhibition of growth at 10 µM [1]: 26.6%
inhibition of growth at 10 µM [2]: 27.5%
inhibition of growth at 10 µM [3]: 31.4%
growth inhibition (GI) [4]: inactive
inhibition of growth at 10 µM [5]: 58.4%
inhibition of growth at 10 µM [6]: 74.8%
inhibition of growth at 10 µM [7]: 30.3%
inhibition of growth at 10 µM [8]: 54.5%
inhibition of growth at 10 µM [9]: 18.2%
inhibition of growth at 10 µM [10]: 33%
inhibition of growth at 10 µM [11]: 14.8%
inhibition of growth at 10 µM [12]: 29.2%
inhibition of growth at 10 µM [13]: 30.2%
inhibition of growth at 10 µM [14]: 10.7%
IC50 [15]: 10.3 µM
inhibition of growth at 10 µM [16]: 33.8%
inhibition of growth at 10 µM [17]: 51.5%
inhibition of growth at 10 µM [18]: 20.8%
inhibition of growth at 10 µM [19]: 40.8%
inhibition of growth at 10 µM [20]: 77.6%
inhibition of growth at 10 µM [21]: 76.7%
inhibition of growth at 10 µM [22]: 51.8%
inhibition of growth at 10 µM [23]: 33.5%
inhibition of growth at 10 µM [24]: 86.7%
inhibition of growth at 10 µM [25]: 11.1%
inhibition of growth at 10 µM [26]: 33.3%
inhibition of growth at 10 µM [27]: 37%
inhibition of growth at 10 µM [28]: 39.9%
inhibition of growth at 10 µM [29]: 38.6%
inhibition of growth at 10 µM [30]: 28.4%
inhibition of growth at 10 µM [31]: 67.8%
inhibition of growth at 10 µM [32]: 43.8%
inhibition of growth at 10 µM [33]: 36.2%
inhibition of growth at 10 µM [34]: 37.3%
inhibition of growth at 10 µM [35]: 23.1%
inhibition of growth at 10 µM [36]: 60.4%
inhibition of growth at 10 µM [37]: 32.5%
inhibition of growth at 10 µM [38]: 27.3%
inhibition of growth at 10 µM [39]: 17.9%
inhibition of growth at 10 µM [40]: 22.9%
inhibition of growth at 10 µM [41]: 39.2%
inhibition of growth at 10 µM [42]: 28.8%
inhibition of growth at 10 µM [43]: 62.9%
